MLL AF4-AF9 inh: MLL-AF4/AF9 protein interaction inhibition; P42568; AlphaScreen, biotin-AF4 peptide binding to FLAG-AF9; inhibition, % at 10 µM; 350,000 tested, 0.47% active;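 active means every replicate reaching a set inhibition limit, whatever the replicate mean, cut at about 25% in these data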;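 further: 0% = plate neutral control median and 100% = total signal loss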
Target sequence (P42568 whole entry, looked up): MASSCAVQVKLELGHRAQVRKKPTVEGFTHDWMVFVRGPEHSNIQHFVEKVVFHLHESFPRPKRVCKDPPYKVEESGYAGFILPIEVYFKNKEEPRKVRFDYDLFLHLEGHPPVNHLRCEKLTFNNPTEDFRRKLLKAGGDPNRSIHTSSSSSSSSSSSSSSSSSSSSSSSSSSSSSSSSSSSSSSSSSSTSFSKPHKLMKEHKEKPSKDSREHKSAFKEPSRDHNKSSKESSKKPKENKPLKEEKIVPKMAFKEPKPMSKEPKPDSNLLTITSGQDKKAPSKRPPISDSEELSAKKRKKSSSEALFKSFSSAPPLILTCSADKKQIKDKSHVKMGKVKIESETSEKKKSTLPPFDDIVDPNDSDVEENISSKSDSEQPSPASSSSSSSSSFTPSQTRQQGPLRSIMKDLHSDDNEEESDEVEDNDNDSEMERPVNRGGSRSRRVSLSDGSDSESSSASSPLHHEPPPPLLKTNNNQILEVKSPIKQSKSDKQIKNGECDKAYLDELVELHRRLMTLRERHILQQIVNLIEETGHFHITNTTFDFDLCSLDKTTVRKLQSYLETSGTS
RAD54 branch: inhibitors of human RAD54 branch migration. Q92698. 360,000 tested, 0.14% active. AID 602329. RAD54 Holliday junction branch migration, FAM/BHQ fluorescence. inhibition, % at 10.4 µM;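 active means mean normalized replicate activity at least 40 and at least half of replicates scoring 40 or more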;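 further: 0% = median of neutral control wells and 100% = median of positive control wells; inhibitors cause a drop in the FAM fluorescence signal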
GSIS activator: GLuc luminescence reporter in INS-1E cells, primary screen for activators of glucose-dependent secretion of insulin. INS-1E GLuc reporter insulin secretion, 2-3 h. activation, % at 16.6 µM. 370,000 tested, 0.61% active. AID 743287;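 active means lowest replicate activation of at least 40%, so every replicate reaches that level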;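 further: 0% = median of neutral control wells and 100% = median of IBMX positive control wells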
S100A4 MyoIIA: blocks human S100A4 binding to myosin IIA peptide; P26447; S100A4/TAMRA-MyoIIA peptide fluorescence polarization; inhibition, % at 10.7 µM; 360,000 tested, 0.14% active; AID 652163;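 active means mean inhibition of at least 70% across replicates, with every replicate also reaching that level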
Target sequence (P26447 whole entry, looked up): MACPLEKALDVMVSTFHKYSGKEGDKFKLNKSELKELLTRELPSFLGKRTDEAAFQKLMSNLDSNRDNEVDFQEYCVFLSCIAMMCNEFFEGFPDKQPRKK
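System – human S100A4 monomer protein, biochemical binding assay · Buffer or medium – Calcium-containing HEPES buffer, pH 7.2 · Timing – 5 min between mix addition and reading · Also added – TAMRA-labelled myosin IIA heavy-chain peptide probe, 5 nM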
RAD52 anneal inh: RAD52 (human) annealing inhibition; P43351; recombinant RAD52 DNA annealing, FRET fluorescence; inhibition, % at 18.7 µM; 360,000 tested, 0.46% active;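 active means every replicate showing at least 50% inhibition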
The depositor's hits bear a star; i = inactive; ? = inconclusive; . = no result given; + = active, no number; ! = not active in a repeat. Shown are actives, neighbours in structure and some others; about 1.3% of the full set was active somewhere.

SMILES	MLL AF4-AF9 inh	RAD54 branch	GSIS activator	S100A4 MyoIIA	RAD52 anneal inh
CS(=O)(=O)c1ccc(Cl)c(NC(=O)COC(=O)Cc2c[nH]c3ccccc23)c1	?	15.5	51.6*	-3.3	-5.0
CCCN(C)C[C@H]1OCCCC[C@@H](C)Oc2ccc(NS(=O)(=O)c3ccccc3)cc2C(=O)N([C@@H](C)CO)C[C@H]1C	2.3	3.1	-2.6	-0.1	54.4*
NC(N)=Nc1nc(-c2ccccc2)c2cc(F)ccc2n1	13.4	55.9*	33.0	19.1	42.3
C[C@@H]1CN([C@H](C)CO)S(=O)(=O)c2ccc(C3=CCCCC3)cc2O[C@H]1CN(C)C(=O)c1ccncc1	-1.1	7.9	5.4	9.5	10.2
COc1ccccc1NC(=O)N1CCCCN2[C@H](CO)[C@H](c3ccc(-c4ccccc4)cc3)[C@H]2C1	8.0	-6.0	.	-12.2	51.7*
COc1cccc2c1C(=O)c1c(O)c3c(c(O)c1C2=O)C[C@@](O)(C(=O)CO)C[C@@H]3OC1CC(N)C(O)C(C)O1 (some centres undefined)	8.5	.	.	187.0*	i
C[C@@H]1CCCCO[C@@H](CN(C)C)[C@@H](C)CN([C@@H](C)CO)C(=O)c2cc(NC(=O)Nc3ccc(F)cc3)ccc2O1	4.2	5.2	6.8	-19.0	-3.0
Cc1ccc(S(=O)(=O)Nc2ccc3c(c2)C(=O)N([C@H](C)CO)C[C@@H](C)[C@H](CN(C)S(=O)(=O)c2ccccc2)OCCCC[C@H](C)O3)cc1	-1.7	-0.3	-19.7	-3.2	-8.0
C[C@H](CO)N1C[C@H](C)[C@H](CN(C)C(=O)Nc2ccc(F)cc2)Oc2c(NC(=O)C3CCCCC3)cccc2C1=O	-1.5	-0.3	-12.2	9.9	20.5
CCCCCCCCC#Cc1nc(C)ccc1OC	-4.1	-18.4	55.8*	14.7	-15.6
Cc1noc(C)c1NC(=O)N(C)C[C@@H]1Oc2cc(C#CCC(C)C)ccc2S(=O)(=O)N([C@@H](C)CO)C[C@@H]1C	27.8*	-0.9	-4.6	-0.6	8.9
CCOc1ccccc1CNS(=O)(=O)c1cnc[nH]1	-14.6	-5.5	43.6*	0.5	-7.8
CCC(=O)Nc1ccc2c(c1)OC[C@H](C)N(C(=O)CC1CC1)C[C@H](C)[C@H](OC)CN(C)C2=O	-3.7	-11.0	6.1	95.9*	4.6
O=c1ccn([C@@H]2O[C@H](CNCc3c(OCc4ccccc4F)ccc4ccccc34)[C@@H](O)[C@H]2O)c(=O)[nH]1	2.6	18.5	-10.1	-3.2	7.6
O=C(C[C@H]1C[C@H]2c3cc(NC(=O)NC4CCCCC4)ccc3O[C@H]2[C@H](CO)O1)NCC(F)(F)F	-0.3	-11.7	12.0	7.6	0.3
C[C@H]1CN([C@@H](C)CO)C(=O)c2cc(NC(=O)NC3CCCCC3)ccc2O[C@H]1CN(C)Cc1ccc(-c2ccccc2)cc1	-1.7	2.8	6.8	6.5	-0.9
C[C@H]1CN([C@@H](C)CO)C(=O)c2ccccc2-c2ccccc2CO[C@@H]1CN(C)Cc1cccc(C(F)(F)F)c1	0.7	.	55.9*	7.7	20.4
CCCCC(=O)N(C)c1c(CC)nc2c(OCc3ccc(C(F)(F)F)cc3)cccn12	-0.2	-6.8	52.8*	-3.0	-2.7
O=C(Nc1ccc(C(F)(F)F)cc1)N1[C@@H]2CNC[C@H]1C2c1ccc(/C=C/c2ccccc2)cc1 (some centres undefined)	5.7	.	+!	-24.3	-25.8
COc1ccc([N+](=O)[O-])cc1Nc1c2ccccc2nc2ccccc12	3.5	7.4	-1.9	-2.6	-6.7
CCOc1cc(-c2sc(Nc3ccc(CC)cc3)n[n+]2-c2ccccc2)ccc1OC	26.6*	2.5	-0.5	-6.2	-11.7
Cc1nn2c(nc(N3CCOCC3)c3ccccc32)c1C=C(C#N)C#N	16.5	-2.5	41.1*	-1.4	-42.4
COc1ccc(-n2cc(C(=O)c3cc(Cl)ccc3O)cc(C#N)c2=O)cc1	-18.4	.	-7.2	-24.3	-34.4
C[C@@H]1CN([C@H](C)CO)S(=O)(=O)c2ccc(C#Cc3ccccc3)cc2O[C@@H]1CN(C)C(=O)CN(C)C	20.3	16.6	59.8	-5.5	67.8*
COc1ncnc2c1sc1nc(-c3ccccc3)c3c(c12)CCCC3	.	.	0.5	.	.
SMILES	MLL AF4-AF9 inh	RAD54 branch	GSIS activator	S100A4 MyoIIA	RAD52 anneal inh
C#CCOCCOCCOCCNc1nc(N2CCN(C(=O)[C@H](CCCCN)n3cc(C(N)[C@H](C)CC)nn3)CC2)nc(N2CCN(C(=O)[C@H](CCC(=O)O)n3cc(C(N)[C@H](C)CC)nn3)CC2)n1 (some centres undefined)	.	-38.7	.	.	.
O=C(C[C@H]1CC[C@@H](NC(=O)Cc2ccccn2)[C@@H](CO)O1)NCCCN1CCOCC1	-2.1	-9.1	38.6	0.3	0.1
CCOc1ccc(/C=C2\SC(=S)N(NS(=O)(=O)c3ccccc3)C2=O)cc1OC	0.7	.	62.3*	4.7	-14.5
Cc1cc(C)nc(/N=C(\N)Nc2cccc(OCc3ccccc3)c2)n1	6.2	-1.4	.	-1.5	48.9
Cc1ccc(-c2ccc(C3[C@H]4CNC[C@@H]3N4C(=O)Nc3ccccc3Cl)cc2)cc1 (some centres undefined)	8.0	.	-27.2	0.7	52.9*!
CCCCCc1cc(=O)oc2c(C(CCN(CC)CC)c3cc(OC)c(OC)c(OC)c3)c(OC)cc(OC)c12 (centres undefined)	13.2	20.7	62.9*	-0.2	57.5*
COc1ccc(NC(=O)Cn2cnc3c(cnn3-c3ccc(C)c(C)c3)c2=O)c(OC)c1	.	-3.2	97.2*	.	.
CCCc1ccc(C#N)c(SC2CC(=O)N(c3ccc(OC)cc3)C2=O)n1 (centres undefined)	4.5	7.7	1.5	-6.1	-33.2
CCCN(C)C[C@H]1OCCCC[C@H](C)Oc2ccc(NS(=O)(=O)c3ccccc3)cc2C(=O)N([C@@H](C)CO)C[C@H]1C	2.4	2.7	4.3	1.4	36.9
COC(=O)c1c(C)[nH]c(C(=O)/C=C/c2ccccc2)c1C	.	.	55.9*	.	.
COc1cccc(CNC(=O)[C@@H]2[C@@H](CO)[C@@H]3Cn4c(ccc(-c5cccnc5)c4=O)[C@H]2N3C(C)=O)c1	0.4	12.2	1.7	2.9	0.8
Cc1ccc(Nc2nc(N)c([N+](=O)[O-])c(N3CCCC(C)C3)n2)cc1C (centres undefined)	.	6.2	60.0*	.	.
COc1ccc(S(=O)(=O)N[C@@H]2CC[C@@H](CCNC(=O)c3ccccc3F)O[C@H]2CO)cc1	-0.1	-1.9	4.2	2.2	-4.8
CCCCCCCCOC(=O)C1=C(C)Nc2nnnn2C1c1cccs1 (centres undefined)	.	-11.4	42.6*	.	.
C=C1C(=O)c2sccc2C(c2ccc(OC)c(OC)c2)C1COC(C)=O (centres undefined)	-5.0	.	115.4*	-1.2	-8.0
CN(C)CC#Cc1ccc([C@@H]2[C@@H](CO)N3CCCCN(CC4CC4)C[C@@H]23)cc1	25.8*	-3.1	15.4	-5.7	70.5*
N=C(N)SCc1cn(-c2ccccc2)nc1-c1ccc(Br)cc1	32.8*	.	11.1	9.7	38.4
CCN1CCN(C(=O)CCCn2c(C)c3cnn(-c4ccccc4)c(=O)c3c2C)CC1	2.8	-0.6	6.0	-5.2	-7.9
Cc1cccc(C2Nc3ccccc3C(=O)N2c2ccccc2)n1 (centres undefined)	-12.3	-5.6	16.8	-4.1	-2.4
O=[N+]([O-])c1ccc2nc(-c3ccc(Cl)cc3)[nH]c2c1	7.3	.	-6.8	-5.6	-6.8
CCC(=O)OCCNc1cc(Sc2nccn2C)c2nonc2c1[N+](=O)[O-]	.	.	111.4*	.	.
Cc1ccc(CN2CC(=O)N3[C@@H](CO)[C@H](c4ccc(-c5cccnc5)cc4)[C@@H]3C2)cc1	0.3	.	2.5	-1.8	-0.7

Source: PubChem BioAssay (Broad Institute)
